SMILES strings stand for the structures. Where only a bound is given, the exact number is not on record here.

In data set [1] the target is T1, Plasma kallikrein (Homo sapiens, UniProt P03952). The data set can be described thus: Inhibition of human plasma kallikrein using H-D-Pro-Phe-Arg-AFC as flurogenic substrate preincubated for 5 mins followed by substrate addition by fluorometer analysis. It is filed as cell-free.
The target in data set [2] is T1, Plasma kallikrein. The data set can be described thus: Inhibition of human plasma kallikrein using H-D-Pro-Phe-Arg-AFC as flurogenic substrate at 100 nM preincubated for 5 mins followed by substrate addition by fluorometer analysis relative to control. It counts as cell-free. The method in brief:
(§1)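 Crude library compounds (unpurified, dissolved in DMSO) were screened twice, once at each of the single concentrations. Human plasma kallikrein was preincubated with compound for 5 min, then H-D-Pro-Phe-Arg-AFC was added. Activity was followed as the kinetic rate of fluorogenic substrate cleavage, and percent inhibition was calculated relative to control.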

Data set [3] deals with T1, Plasma kallikrein. Put plainly: Inhibition of human plasma kallikrein using H-D-Pro-Phe-Arg-AFC as flurogenic substrate at 1000 nM preincubated for 5 mins followed by substrate addition by fluorometer analysis relative to control. It is filed as cell-free. The method in brief: as §1
Data set [4] can be described thus: Metabolic stability in human liver microsomes assessed as intrinsic clearance per mg of protein measured upto 60 mins in presence of NADPH regenerating system by LC-MS/MS analysis. The settings on record: microsomes, 1 h. It counts as ADME, Microsome.

T1 sequence (P03952 20-390 limits assumed): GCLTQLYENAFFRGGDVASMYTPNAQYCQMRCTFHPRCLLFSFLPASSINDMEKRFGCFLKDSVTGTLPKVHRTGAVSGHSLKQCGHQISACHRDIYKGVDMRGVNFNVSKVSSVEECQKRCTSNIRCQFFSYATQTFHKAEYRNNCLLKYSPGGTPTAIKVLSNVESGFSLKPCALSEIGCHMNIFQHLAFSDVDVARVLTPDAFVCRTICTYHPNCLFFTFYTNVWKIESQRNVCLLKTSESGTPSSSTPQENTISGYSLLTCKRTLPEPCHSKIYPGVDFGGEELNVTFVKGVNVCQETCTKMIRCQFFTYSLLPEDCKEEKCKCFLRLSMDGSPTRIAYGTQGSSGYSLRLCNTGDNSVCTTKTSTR
T1 sequence (P03952 391-638 limits assumed): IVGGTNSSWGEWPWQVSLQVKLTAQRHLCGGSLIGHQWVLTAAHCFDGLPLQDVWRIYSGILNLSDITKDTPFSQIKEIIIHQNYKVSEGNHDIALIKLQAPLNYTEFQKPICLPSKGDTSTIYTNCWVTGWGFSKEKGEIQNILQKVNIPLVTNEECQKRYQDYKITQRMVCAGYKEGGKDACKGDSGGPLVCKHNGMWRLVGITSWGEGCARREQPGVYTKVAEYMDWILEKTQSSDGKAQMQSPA

As a reminder, the IC50 is the concentration that inhibits the measured activity by half. A lower IC50 goes with inhibition by little substance. As to `Cc1cc(C(=O)NCc2ccc(CN)cc2)c(C)n1Cc1cccs1`, in data set [1], the IC50 came to 2.7 µM.
In general, inhibition refers to the share of the control response that was lost under treatment. Read a low inhibition as a response near the control. With `COc1ccc(CNC(=O)c2cnn(Cc3ccc(Cn4ccccc4=O)cc3)c2)cc1`, the inhibition in data set [2] was 17%; in data set [3], 72%.
Consider `O=C(NCc1c(F)cccc1Cl)c1cnn(Cc2ccc(Cn3ccccc3=O)cc2)c1`, for which, in data set [1], inhibition was half-maximal at 0.031 µM (IC50). Moreover, the inhibition in data set [2] is 61%; in data set [3], 92%.
On to `O=C(NCc1ccccc1F)c1cnn(Cc2ccc(Cn3ccccc3=O)cc2)c1`, for which the inhibition in data set [2] worked out at 13%; in data set [3] it was 59%.
In turn, `Cc1cc(C(=O)NCc2ccc(CN)cc2)c(C)n1Cc1cccc(-c2ccccc2)c1` showed an IC50 in data set [1] of 0.73 µM.
Still for that read-out and setting: under `COCc1nn(Cc2ccc(Cn3ccccc3=O)cc2)cc1C(=O)NCc1nc(OC)ccc1F` stands 0.9 µM.
Turning to `Cc1cc(C(=O)NCc2ccc(CN)cc2)c(C)n1Cc1csc(-c2ccccc2)n1`, the IC50 in data set [1] turned out to be 0.072 µM.
Turning to `O=C(NCc1ccccc1)c1cnn(Cc2ccc(Cn3ccccc3=O)cc2)c1`, the inhibition in data set [2] came to 0%; in data set [3] it was 29%.
Compound `COCc1nn(Cc2ccc(Cn3ccccc3=O)cc2)cc1C(=O)NCc1nccc(Cl)c1F` gave an IC50 in data set [1] of 0.093 µM.
Compound `Cc1cccc(C)c1CNC(=O)c1cnn(Cc2ccc(Cn3ccccc3=O)cc2)c1` showed an IC50 in data set [1] of 0.068 µM. The inhibition came out at 53% in data set [2] and 89% in data set [3].
Compound `Cc1cc(C(=O)NCc2ccc(CN)cc2)c(C)n1Cc1coc(-c2ccccc2)n1` showed an IC50 in data set [1] of 0.48 µM.
Same read-out and setting: under `NCc1ccc(CNC(=O)c2cnn(Cc3csc(-c4ccccc4)n3)c2)cc1` stands 0.85 µM; under `Cc1cc(C(=O)NCc2ccc(CN)cc2)c(C)n1Cc1csc(-c2ccccc2)c1`, 0.6 µM.
Consider `COc1ccnc(CNC(=O)c2cnn(Cc3ccc(Cn4ccccc4=O)cc3)c2)c1F`, for which inhibition in data set [1] was half-maximal at 0.0051 µM (IC50). Also, the microsomal intrinsic clearance in data set [4] was determined as 2 µL/min.
In turn, `COCc1nn(Cc2ccc(Cn3ccccc3=O)cc2)cc1C(=O)NCc1nccc(C)c1Cl` showed an IC50 in data set [1] of 0.3 µM.
The same measure, in the same setting: the result for `Cc1cc(C(=O)NCc2ccc(CN)cc2)c(C)n1Cc1cccc(-c2cccnc2)n1` reads 0.58 µM.
On to `Cc1cccc(CNC(=O)c2cnn(Cc3ccc(Cn4ccccc4=O)cc3)c2)c1`, for which the inhibition was 11% in data set [2] and 57% in data set [3].
`COc1cccc(CNC(=O)c2cnn(Cc3ccc(Cn4ccccc4=O)cc3)c2)c1` had an IC50 in data set [1] of 0.09 µM. In addition, the inhibition in data set [2] is 35%; in data set [3], 83%.
Taken in the same sequence, the figures for `O=C(NCc1c(F)cccc1F)c1cnn(Cc2ccc(Cn3ccccc3=O)cc2)c1` were 0.062 µM, 47% and 88%.
For the compound `Cc1cc(C(=O)NCc2ccc(CN)cc2)c(C)n1CCCc1ccccc1`, the IC50 in data set [1] is 4.8 µM.
Consider `Cc1cc(C(=O)NCc2ccc(CN)cc2)c(C)n1CCc1ccccc1`, for which the IC50 in data set [1] is above 10 µM.
On the same count and under the same terms, the result for `Cc1cc(C(=O)NCc2ccc(C(=N)N)cc2)c(C)n1Cc1ccccc1` reads 0.0055 µM.
On to `Cc1ccc(CNC(=O)c2cnn(Cc3ccc(Cn4ccccc4=O)cc3)c2)cc1`, for which 0.088 µM corresponded to half-maximal inhibition in data set [1] (IC50). Further, the inhibition is 36% in data set [2] and 84% in data set [3].
`COCc1nn(Cc2ccc(Cn3ccccc3=O)cc2)cc1C(=O)NCc1cc[nH]n1` yielded an IC50 in data set [1] of 0.57 µM.
`O=C(NCc1cccc(Cl)c1)c1cnn(Cc2ccc(Cn3ccccc3=O)cc2)c1`: the values for the inhibition in data set [2] and in data set [3] were 20% and 74%, respectively.
Take `Cc1cnn(Cc2ccc(Cn3c(C)cc(C(=O)NCc4ccc(CN)cc4)c3C)cc2)c1`: in data set [1], half-maximal inhibition (IC50) required 0.065 µM.
Same read-out and setting: the result for `COCc1nn(Cc2ccc(Cn3ccccc3=O)cc2)cc1C(=O)NCc1ncc(C)c(OC)c1C` reads 0.037 µM.
In data set [1], `COc1ccnc(CNC(=O)c2cn(Cc3ccc(Cn4ccccc4=O)cc3)nc2C2CC2)c1F` showed an IC50 of 0.0044 µM. For the same compound, in data set [4], the microsomal intrinsic clearance stood at 49 µL/min.
Compound `Cc1cc(C(=O)NCc2ccc(CN)cc2)c(C)n1Cc1cc(-c2ccccc2)cs1` showed an IC50 in data set [1] of 0.57 µM.
In turn, `COCc1nn(Cc2ccc(Cn3ccccc3=O)cc2)cc1C(=O)NCc1sccc1Cl` gave a 50% inhibitory concentration (IC50) in data set [1] of 0.21 µM.
Consider `O=C(NCc1ccccc1Cl)c1cnn(Cc2ccc(Cn3ccccc3=O)cc2)c1`, for which the inhibition in data set [2] worked out at 12%; in data set [3], 67%.
With `Cc1cc(C(=O)NCc2ccc(CN)cc2)c(C)n1Cc1csc(Cc2ccccc2)n1`, the IC50 in data set [1] was found to be 2.7 µM.
For the compound `Cc1cc(C(=O)NCc2ccc(CN)cc2)c(C)n1CCCCCc1ccccc1`, in data set [1], the IC50 came to 3.8 µM.
On the same count and under the same terms, under `COCc1nn(Cc2ccc(Cn3ccccc3=O)cc2)cc1C(=O)NCc1ncc(F)cc1F` stands 2.22 µM.
Regarding `COCc1nn(Cc2ccc(Cn3ccccc3=O)cc2)cc1C(=O)NCc1nc(C)ccc1F`, the IC50 in data set [1] came out at 0.9 µM.
Same read-out and setting: under `COCc1nn(Cc2ccc(Cn3ccccc3=O)cc2)cc1C(=O)NCc1nccc(OC(C)C)c1F` stands 2.4 µM.
For `O=C(NCc1ccc(Cl)cc1)c1cnn(Cc2ccc(Cn3ccccc3=O)cc2)c1`, the inhibition in data set [2] came to 13%; in data set [3] it was 60%.
In data set [1], `COCc1nn(Cc2ccc(Cn3ccccc3=O)cc2)cc1C(=O)NCc1ncc(Cl)cc1F` came in with an IC50 of 0.16 µM.
Regarding `COCc1nn(Cc2ccc(Cn3ccccc3=O)cc2)cc1C(=O)NCc1nccc(C)c1F`, the IC50 in data set [1] was 0.14 µM.
For the compound `Cc1cnn(Cc2ccc(Cn3cc(C(=O)NCc4ccc5c(N)nccc5c4)cn3)cc2)c1`, the microsomal intrinsic clearance in data set [4] turned out to be 181 µL/min.
On to `COCc1nn(Cc2ccc(Cn3ccccc3=O)cc2)cc1C(=O)NCc1cc(C)[nH]n1`, for which the IC50 in data set [1] was 0.22 µM.
The compound `O=C(NCc1c(Cl)cccc1Cl)c1cnn(Cc2ccc(Cn3ccccc3=O)cc2)c1` registered an IC50 in data set [1] of 0.04 µM. Besides, the inhibition in data set [2] came out at 56%; in data set [3], 94%.
Take `Cc1cc(C(=O)NCc2ccc(CN)cc2)c(C)n1CCCCc1ccccc1`: half-maximal inhibition in data set [1] (IC50) was put at 0.92 µM.
For `O=C(NCc1c(F)cccc1C(F)(F)F)c1cnn(Cc2ccc(Cn3ccccc3=O)cc2)c1`, 0.0078 µM corresponded to half-maximal inhibition in data set [1] (IC50). The inhibition in data set [2] came out at 83%; in data set [3], 97%.
On to `CCOc1ccnc(CNC(=O)c2cn(Cc3ccc(Cn4ccccc4=O)cc3)nc2COC)c1F`, for which the IC50 in data set [1] stood at 0.0079 µM. The microsomal intrinsic clearance in data set [4] came to 69 µL/min.
Compound `COCc1nn(Cc2ccc(Cn3ccccc3=O)cc2)cc1C(=O)NCc1ncc(Cl)cc1C#N` returned an IC50 in data set [1] of 0.25 µM.
As to `COCc1nn(Cc2ccc(Cn3ccccc3=O)cc2)cc1C(=O)NCc1cnccc1C(F)(F)F`, the IC50 in data set [1] worked out at 0.46 µM.
On the same count and under the same terms, under `Cc1cc(C(=O)NCc2ccc(CN)cc2)c(C)n1Cc1ccccc1` stands 3.7 µM.
As for `COc1ccccc1CNC(=O)c1cnn(Cc2ccc(Cn3ccccc3=O)cc2)c1`, the inhibition stood at 11% in data set [2] and 63% in data set [3].
With `Cc1ccccc1CNC(=O)c1cnn(Cc2ccc(Cn3ccccc3=O)cc2)c1`, the results for the inhibition in data set [2] and in data set [3] were 12% and 62%, respectively.
Consider `Cc1cc(C(=O)NCc2ccc(CN)cc2)c(C)n1Cc1csc(-c2cccnc2)c1`, for which, in data set [1], inhibition was half-maximal at 0.44 µM (IC50).
In the case of `COc1ccc(F)c(CNC(=O)c2cnn(Cc3ccc(Cn4ccccc4=O)cc3)c2)c1F`, 0.003 µM corresponded to half-maximal inhibition in data set [1] (IC50). In addition, in data set [4], the microsomal intrinsic clearance worked out at 36 µL/min.
For `Cc1cc(C(=O)NCc2ccc(CN)cc2)c(C)n1Cc1ccc(-c2ccccc2)cc1`, the IC50 in data set [1] was 5.6 µM.
The same measure, in the same setting: under `N=C(N)c1ccc(CNC(=O)c2cnn(Cc3ccccc3)c2)cc1` stands 0.062 µM.

For the origin of these results see ChEMBL document CHEMBL5108074 (J Med Chem, 2022).
